Data published in ChEMBL document CHEMBL1132108, “Design, synthesis, and activity of a series of pyrrolidine-3-carboxylic acid-based, highly specific, orally active ET(B) antagonists containing a diphenylmethylamine acetamide side chain” (J Med Chem, 1999).

Key:
[1] = target: T1, Endothelin receptor type B (Homo sapiens, UniProt P24530); experiment: Binding ability determined by the displacement of [125 I]ET-3 from the human Endothelin B receptor
T1 sequence (P24530 whole entry): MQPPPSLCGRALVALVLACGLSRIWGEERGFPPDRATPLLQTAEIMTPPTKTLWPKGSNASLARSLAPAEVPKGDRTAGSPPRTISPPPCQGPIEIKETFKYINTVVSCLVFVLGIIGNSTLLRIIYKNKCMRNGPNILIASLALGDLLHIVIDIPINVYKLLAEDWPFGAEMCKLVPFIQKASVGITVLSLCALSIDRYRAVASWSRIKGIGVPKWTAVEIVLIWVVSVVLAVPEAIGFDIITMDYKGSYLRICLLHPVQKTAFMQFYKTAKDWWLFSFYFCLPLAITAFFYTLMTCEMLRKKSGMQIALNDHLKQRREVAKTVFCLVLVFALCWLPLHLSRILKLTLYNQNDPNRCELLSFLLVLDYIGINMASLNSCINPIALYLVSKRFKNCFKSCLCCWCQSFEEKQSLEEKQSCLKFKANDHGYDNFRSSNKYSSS

[2] = target: Endothelin receptor, ET-A/ET-B (Homo sapiens) (UniProt P24530+P25101); experiment: Ratio of binding affinity towards human endothelin receptor type A to human endothelin receptor type B (hETA to hETB); format: protein assay
Endothelin-1 receptor = target: T2, Endothelin-1 receptor (Homo sapiens, UniProt P25101); experiment: Binding ability determined by the displacement of [125I]ET1 from the human endothelin A receptor
T2 sequence (P25101 whole entry): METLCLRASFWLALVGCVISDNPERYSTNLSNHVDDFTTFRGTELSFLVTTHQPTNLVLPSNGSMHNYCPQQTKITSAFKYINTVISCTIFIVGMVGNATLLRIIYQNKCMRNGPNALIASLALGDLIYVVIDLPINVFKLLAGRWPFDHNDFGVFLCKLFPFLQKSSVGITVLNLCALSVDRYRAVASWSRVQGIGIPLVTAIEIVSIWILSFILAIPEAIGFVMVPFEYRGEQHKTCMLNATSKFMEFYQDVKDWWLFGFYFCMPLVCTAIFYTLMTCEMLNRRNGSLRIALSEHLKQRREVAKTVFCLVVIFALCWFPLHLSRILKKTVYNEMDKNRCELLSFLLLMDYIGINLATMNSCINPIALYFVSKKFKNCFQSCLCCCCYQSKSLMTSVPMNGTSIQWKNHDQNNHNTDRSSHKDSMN

[3] = Oral bioavailability; format: ADME, organism-based; details: eutheria, in vivo
Summary of the method: (§1)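 Rats dosed at 5 mg/kg by intravenous injection and by oral gavage. Time course of plasma drug levels compared between the two routes to give half-life and AUC0-∞. Oral bioavailability F is calculated from the two routes.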

[4] = Half life (5 mg/kg) when administered orally; format: ADME, organism-based; details: in vivo, po; summary of the method: as §1
[5] = Total drug exposure (5 mg/kg) when administered intravenously; format: ADME, organism-based; details: in vivo, iv; summary of the method: as §1
[6] = Total drug exposure (5 mg/kg) when administered orally; format: ADME, organism-based; details: in vivo, po; summary of the method: as §1
[7] = Half life (5 mg/kg) when administered intravenously; format: ADME, organism-based; details: in vivo, iv; summary of the method: as §1

SMILES | IC50 [1] [nM] | Ratio [2] | IC50 (Endothelin-1 receptor) [nM] | bioavailability [3] [%] | half-life [4] [h] | AUC [5] [µg·h/mL] | AUC [6] [µg·h/mL] | half-life [7] [h]
COc1ccc([C@H]2[C@H](C(=O)O)[C@@H](c3ccc4c(c3)OCO4)CN2CC(=O)NC2c3ccccc3-c3ccccc32)cc1 | 600 | 2.05 | 1230 | – | – | – | – | –
Cc1ccccc1C(NC(=O)CN1C[C@H](c2ccc3c(c2)OCO3)[C@@H](C(=O)O)[C@@H]1c1ccc(OCCOC(C)C)cc1)c1ccccc1C.O=C(O)C(F)(F)F (stereo in doubt; form 1) | 1.9 | – | 51700 | 24 | 4.8 | 3.03 | 0.73 | 1.8
CC(C)OCCOc1ccc([C@H]2[C@H](C(=O)O)[C@@H](c3ccc4c(c3)OCO4)CN2CC(=O)NC(c2ccccc2)C(C)(C)C)cc1 (stereo partly specified) | 0.71 | 454 | 322 | – | – | – | – | –
COc1ccc([C@H]2[C@H](C(=O)O)[C@@H](c3ccc4c(c3)OCO4)CN2CC(=O)NCC(c2ccccc2)c2ccccc2)cc1 | 108 | 1.84 | 199 | – | – | – | – | –
CCc1ccccc1C(NC(=O)CN1C[C@H](c2ccc3c(c2)OCO3)[C@@H](C(=O)O)[C@@H]1c1ccc(OC)cc1)c1ccccc1C (stereo partly specified) | 6.1 | 123 | 749 | – | – | – | – | –
Cc1ccccc1C(NC(=O)CN1C[C@H](c2ccc3c(c2)OCO3)[C@@H](C(=O)O)[C@@H]1c1ccc(OCCOC(C)C)cc1)c1ccccc1C (stereo in doubt; form 2) [listing 1 of 2 here] | 3.3 | – | 77400 | – | – | – | – | –
COCCOc1ccc([C@H]2[C@H](C(=O)O)[C@@H](c3ccc4c(c3)OCO4)CN2CC(=O)NC(c2ccccc2C)c2ccccc2C)cc1.O=C(O)C(F)(F)F (stereo in doubt; form 2) | 1.7 | – | 27000 | 8 | 0.55 | 2.5 | 0.2 | 2.9
COc1ccc([C@H]2[C@H](C(=O)O)[C@@H](c3ccc4c(c3)OCO4)CN2CC(=O)NC(c2ccccc2)(c2ccccc2)c2ccccc2)cc1 | 744 | 0.58 | 432 | – | – | – | – | –
COc1ccc([C@H]2[C@H](C(=O)O)[C@@H](c3ccc4c(c3)OCO4)CN2CC(=O)NC(c2ccccc2)c2cc(C)ccc2C)cc1 (stereo partly specified) | 31 | 3.94 | 122 | – | – | – | – | –
COCCOc1ccc([C@H]2[C@H](C(=O)O)[C@@H](c3ccc4c(c3)OCO4)CN2CC(=O)NC(c2ccccc2C)c2ccccc2C)cc1 (stereo in doubt; form 1) [listing 1 of 2 here] | – | 12100 | – | – | – | – | – | –
Cc1ccccc1C(NC(=O)CN1C[C@H](c2ccc3c(c2)OCO3)[C@@H](C(=O)O)[C@@H]1c1ccc(OCCOC(C)C)cc1)c1ccccc1C (stereo in doubt; form 2) [listing 2 of 2 here] | – | 23400 | – | – | – | – | – | –
CCc1ccccc1C(NC(=O)CN1C[C@H](c2ccc3c(c2)OCO3)[C@@H](C(=O)O)[C@@H]1c1ccc(OC)cc1)c1ccccc1CC | 6.6 | 15.2 | 100 | – | – | – | – | –
CCc1ccccc1C(NC(=O)CN1C[C@H](c2ccc3c(c2)OCO3)[C@@H](C(=O)O)[C@@H]1c1ccc(OCCOC(C)C)cc1)c1ccccc1C (stereo partly specified) | 3.3 | 4320 | 14300 | – | – | – | – | –
COCCOc1ccc([C@H]2[C@H](C(=O)O)[C@@H](c3ccc4c(c3)OCO4)CN2CC(=O)NC(c2ccccc2C)c2ccccc2C)cc1 (stereo in doubt; form 1) [listing 2 of 2 here] | 1.7 | – | 20600 | – | – | – | – | –
COc1ccc([C@H]2[C@H](C(=O)O)[C@@H](c3ccc4c(c3)OCO4)CN2CC(=O)NC(c2ccccc2C)c2ccccc2C)cc1 | 1.1 | 146 | 161 | – | – | – | – | –
COCCOc1ccc([C@H]2[C@H](C(=O)O)[C@@H](c3ccc4c(c3)OCO4)CN2CC(=O)NC(c2ccccc2C)c2ccccc2C)cc1 (stereo in doubt; form 2) | – | 16000 | – | – | – | – | – | –
Cc1ccccc1C(NC(=O)CN1C[C@H](c2ccc3c(c2)OCO3)[C@@H](C(=O)O)[C@@H]1c1ccc(OCCOC(C)C)cc1)c1ccccc1C (stereo in doubt; form 1) | – | 27200 | – | – | – | – | – | –

The next lines start with the values.

IC50 [1] [nM] | Ratio [2] | IC50 (Endothelin-1 receptor) [nM] | bioavailability [3] [%] | half-life [4] [h] | AUC [5] [µg·h/mL] | AUC [6] [µg·h/mL] | half-life [7] [h] | SMILES
1.1 | 2.27 | 2.5 | – | – | – | – | – | CCC(CC)C(NC(=O)CN1C[C@H](c2ccc3c(c2)OCO3)[C@@H](C(=O)O)[C@@H]1c1ccc(OC)cc1)c1ccccc1 (stereo partly specified)
3.4 | 18.7 | 63.5 | – | – | – | – | – | COc1ccc([C@H]2[C@H](C(=O)O)[C@@H](c3ccc4c(c3)OCO4)CN2CC(=O)NC(c2ccccc2)c2ccccc2C)cc1 (stereo partly specified)
8.1 | 5.67 | 45.9 | – | – | – | – | – | COc1ccc([C@H]2[C@H](C(=O)O)[C@@H](c3ccc4c(c3)OCO4)CN2CC(=O)NC(c2ccccc2)c2ccccc2)cc1
18 | 0.89 | 16 | – | – | – | – | – | COc1ccc([C@H]2[C@H](C(=O)O)[C@@H](c3ccc4c(c3)OCO4)CN2CC(=O)NC(C)c2ccccc2C)cc1 (stereo partly specified)
0.94 | 9.36 | 8.8 | – | – | – | – | – | COc1ccc([C@H]2[C@H](C(=O)O)[C@@H](c3ccc4c(c3)OCO4)CN2CC(=O)NC(c2ccccc2)C(C)(C)C)cc1 (stereo partly specified)
2.2 | 222 | 488 | – | – | – | – | – | COCCOc1ccc([C@H]2[C@H](C(=O)O)[C@@H](c3ccc4c(c3)OCO4)CN2CC(=O)NC(c2ccccc2)C(C)(C)C)cc1 (stereo partly specified)
2.6 | 0.38 | 1 | – | – | – | – | – | CCC(NC(=O)CN1C[C@H](c2ccc3c(c2)OCO3)[C@@H](C(=O)O)[C@@H]1c1ccc(OC)cc1)c1ccccc1 (stereo partly specified)
7.3 | 0.51 | 3.7 | – | – | – | – | – | CCCC(NC(=O)CN1C[C@H](c2ccc3c(c2)OCO3)[C@@H](C(=O)O)[C@@H]1c1ccc(OC)cc1)c1ccccc1 (stereo partly specified)
2.1 | 0.33 | 0.7 | – | – | – | – | – | COc1ccc([C@H]2[C@H](C(=O)O)[C@@H](c3ccc4c(c3)OCO4)CN2CC(=O)NC(c2ccccc2)C(C)C)cc1 (stereo partly specified)
20 | 0.28 | 5.5 | – | – | – | – | – | COc1ccc([C@H]2[C@H](C(=O)O)[C@@H](c3ccc4c(c3)OCO4)CN2CC(=O)NC(C)c2ccccc2)cc1 (stereo partly specified)
5 | 0.32 | 1.6 | – | – | – | – | – | CCCCC(NC(=O)CN1C[C@H](c2ccc3c(c2)OCO3)[C@@H](C(=O)O)[C@@H]1c1ccc(OC)cc1)c1ccccc1 (stereo partly specified)
3.4 | 4 | 13.6 | – | – | – | – | – | COc1ccc([C@H]2[C@H](C(=O)O)[C@@H](c3ccc4c(c3)OCO4)CN2CC(=O)NC(CC(C)C)c2ccccc2)cc1 (stereo partly specified)
47 | 0.08 | 3.9 | – | – | – | – | – | COc1ccc([C@H]2[C@H](C(=O)O)[C@@H](c3ccc4c(c3)OCO4)CN2CC(=O)NC(Cc2ccccc2)c2ccccc2)cc1 (stereo partly specified)
5 | 26.2 | 131 | – | – | – | – | – | COc1ccc([C@H]2[C@H](C(=O)O)[C@@H](c3ccc4c(c3)OCO4)CN2CC(=O)NC(CC(C)(C)C)c2ccccc2)cc1 (stereo partly specified)
